# Measured values: ChEMBL document CHEMBL1926577, “Novel 1,3,4-heterodiazole analogues: synthesis and in-vitro antitumor activity” (2012)
# How the values were obtained:
# Format in all cases: functional
# M14 = experiment: Growth inhibition of human M14 cells at 10 uM after 48 hrs by coulter counter method; settings: M14, 48 h, read-out: GI
# Summary of the method: (§1)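 NCI 60-cell-line panel, single dose. Compound dissolved first in DMSO, then diluted in phosphate-buffered saline so that every final dilution held under 1% DMSO. Duplicate wells received cells at 6 × 10⁴ cells/ml. Controls held PBS/DMSO at the same dilution. Plates were incubated 48 h at 37 °C under 5% CO₂. Cells were then diluted 10-fold in saline and counted on a Coulter counter, with counts corrected for the dilution. Results are given as percent growth inhibition.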
# NCI-H522 = experiment: Growth inhibition of human NCI-H522 cells at 10 uM after 48 hrs by coulter counter method; settings: NCI-H522, 48 h, read-out: GI; summary of the method: as §1
# NCI-H322M = experiment: Growth inhibition of human NCI-H322M cells at 10 uM after 48 hrs by coulter counter method; settings: read-out: GI; summary of the method: as §1
# HCT-116 = experiment: Growth inhibition of human HCT116 cells at 10 uM after 48 hrs by coulter counter method; settings: HCT-116, 48 h, read-out: GI; summary of the method: as §1
# UO-31 = experiment: Growth inhibition of human UO31 cells at 10 uM after 48 hrs by coulter counter method; settings: UO-31, 48 h, read-out: GI; summary of the method: as §1
# KM12 = experiment: Growth inhibition of human KM12 cells at 10 uM after 48 hrs by coulter counter method; settings: KM12, 48 h, read-out: GI; summary of the method: as §1
# MDA-MB-435 = experiment: Growth inhibition of human MDA-MB-435 cells at 10 uM after 48 hrs by coulter counter method; settings: MDA-MB-435, 48 h, read-out: GI; summary of the method: as §1
# 786-0 = experiment: Growth inhibition of human 786-0 cells at 10 uM after 48 hrs by coulter counter method; settings: 786-0, 48 h, read-out: GI; summary of the method: as §1
# SK-MEL-5 = experiment: Growth inhibition of human SK-MEL-5 cells at 10 uM after 48 hrs by coulter counter method; settings: SK-MEL-5, 48 h, read-out: GI; summary of the method: as §1
# SN12C = experiment: Growth inhibition of human SN12C cells at 10 uM after 48 hrs by coulter counter method; settings: read-out: GI; summary of the method: as §1
# SF-295 = experiment: Growth inhibition of human SF295 cells at 10 uM after 48 hrs by coulter counter method; settings: SF-295, 48 h, read-out: GI; summary of the method: as §1
# SNB-19 = experiment: Growth inhibition of human SNB19 cells at 10 uM after 48 hrs by coulter counter method; settings: SNB-19, 48 h, read-out: GI; summary of the method: as §1
# SR = experiment: Growth inhibition of human SR cells at 10 uM after 48 hrs by coulter counter method; settings: read-out: GI; summary of the method: as §1
# NCI-H226 = experiment: Growth inhibition of human NCI-H226 cells at 10 uM after 48 hrs by coulter counter method; settings: NCI-H226, 48 h, read-out: GI; summary of the method: as §1
# MCF7 = experiment: Growth inhibition of human MCF7 cells at 10 uM after 48 hrs by coulter counter method; settings: MCF7, 48 h, read-out: GI; summary of the method: as §1
# BT-549 = experiment: Growth inhibition of human BT549 cells at 10 uM after 48 hrs by coulter counter method; settings: BT-549, 48 h, read-out: GI; summary of the method: as §1
# CCRF-CEM = experiment: Growth inhibition of human CCRF-CEM cells at 10 uM after 48 hrs by coulter counter method; settings: read-out: GI; summary of the method: as §1
# K562 = experiment: Growth inhibition of human K562 cells at 10 uM after 48 hrs by coulter counter method; settings: K562, 48 h, read-out: GI; summary of the method: as §1
# UACC-62 = experiment: Growth inhibition of human UACC62 cells at 10 uM after 48 hrs by coulter counter method; settings: UACC-62, 48 h, read-out: GI; summary of the method: as §1
# EKVX = experiment: Growth inhibition of human EKVX cells at 10 uM after 48 hrs by coulter counter method; settings: read-out: GI; summary of the method: as §1
# SNB-75 = experiment: Growth inhibition of human SNB75 cells at 10 uM after 48 hrs by coulter counter method; settings: SNB-75, 48 h, read-out: GI; summary of the method: as §1
# MOLT-4 = experiment: Growth inhibition of human MOLT4 cells at 10 uM after 48 hrs by coulter counter method; settings: MOLT-4, 48 h, read-out: GI; summary of the method: as §1
# SF-268 = experiment: Growth inhibition of human SF268 cells at 10 uM after 48 hrs by coulter counter method; settings: SF-268, 48 h, read-out: GI; summary of the method: as §1
# RPMI-8226 = experiment: Growth inhibition of human RPMI8226 cells at 10 uM after 48 hrs by coulter counter method; settings: RPMI-8226, 48 h, read-out: GI; summary of the method: as §1
# LOX IMVI = experiment: Growth inhibition of human LOXIMVI cells at 10 uM after 48 hrs by coulter counter method; settings: read-out: GI; summary of the method: as §1
# CAKI-1 = experiment: Growth inhibition of human Caki1 cells at 10 uM after 48 hrs by coulter counter method; settings: CAKI-1, 48 h, read-out: GI; summary of the method: as §1
# A549 = experiment: Growth inhibition of human A549 cells at 10 uM after 48 hrs by coulter counter method; settings: A549, 48 h, read-out: GI; summary of the method: as §1
# U-251 = experiment: Growth inhibition of human U251 cells at 10 uM after 48 hrs by coulter counter method; settings: U-251, 48 h, read-out: GI; summary of the method: as §1
# NCI/ADR-RES = experiment: Growth inhibition of human NCI/ADR-RES cells at 10 uM after 48 hrs by coulter counter method; settings: read-out: GI; summary of the method: as §1
# SK-MEL-28 = experiment: Growth inhibition of human SK-MEL-28 cells at 10 uM after 48 hrs by coulter counter method; settings: SK-MEL-28, 48 h, read-out: GI; summary of the method: as §1
# T47D = experiment: Growth inhibition of human T47D cells at 10 uM after 48 hrs by coulter counter method; settings: read-out: GI; summary of the method: as §1
# TK-10 = experiment: Growth inhibition of human TK10 cells at 10 uM after 48 hrs by coulter counter method; settings: TK-10, 48 h, read-out: GI; summary of the method: as §1
# A498 = experiment: Growth inhibition of human A498 cells at 10 uM after 48 hrs by coulter counter method; settings: A498, 48 h, read-out: GI; summary of the method: as §1
# HCT-15 = experiment: Growth inhibition of human HCT15 cells at 10 uM after 48 hrs by coulter counter method; settings: HCT-15, 48 h, read-out: GI; summary of the method: as §1
# IGROV-1 = experiment: Growth inhibition of human IGROV1 cells at 10 uM after 48 hrs by coulter counter method; settings: IGROV-1, 48 h, read-out: GI; summary of the method: as §1
# NCI-H23 = experiment: Growth inhibition of human NCI-H23 cells at 10 uM after 48 hrs by coulter counter method; settings: NCI-H23, 48 h, read-out: GI; summary of the method: as §1
# Malme-3M = experiment: Growth inhibition of human MALME-3M cells at 10 uM after 48 hrs by coulter counter method; settings: read-out: GI; summary of the method: as §1
# HT-29 = experiment: Growth inhibition of human HT-29 cells at 10 uM after 48 hrs by coulter counter method; settings: HT-29, 48 h, read-out: GI; summary of the method: as §1
# HL-60(TB) = experiment: Growth inhibition of human HL-60(TB) cells at 10 uM after 48 hrs by coulter counter method; settings: HL-60, 48 h, read-out: GI
# Summary of the method: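 Single-dose screen on the NCI 60-line panel (leukemia subpanel). Compound is dissolved in DMSO and diluted in PBS, with final DMSO below 1%. Duplicate wells hold 6 × 10⁴ cells/ml at 37 °C, 5% CO₂, for 48 h. Cells are counted by Coulter counter after 10-fold saline dilution. Read-out is percent growth versus PBS/DMSO controls, expressed as % growth inhibition.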
# UACC-257 = experiment: Growth inhibition of human UACC257 cells at 10 uM after 48 hrs by coulter counter method; settings: UACC-257, 48 h, read-out: GI; summary of the method: as §1
# OVCAR-8 = experiment: Growth inhibition of human OVCAR8 cells at 10 uM after 48 hrs by coulter counter method; settings: OVCAR-8, 48 h, read-out: GI; summary of the method: as §1
# ACHN = experiment: Growth inhibition of human ACHN cells at 10 uM after 48 hrs by coulter counter method; settings: read-out: GI; summary of the method: as §1
# SK-MEL-2 = experiment: Growth inhibition of human SK-MEL-2 cells at 10 uM after 48 hrs by coulter counter method; settings: SK-MEL-2, 48 h, read-out: GI; summary of the method: as §1
# PC-3 = experiment: Growth inhibition of human PC3 cells at 10 uM after 48 hrs by coulter counter method; settings: PC-3, 48 h, read-out: GI; summary of the method: as §1
# MDA-MB-468 = experiment: Growth inhibition of human MDA-MB-468 cells at 10 uM after 48 hrs by coulter counter method; settings: MDA-MB-468, 48 h, read-out: GI; summary of the method: as §1
smiles,measurement,setting,value
O=C1N=C2SC(c3ccc(Cl)cc3)=NN2C1=O,inhibition of growth at 10 µM,M14,< 10%
same,inhibition of growth at 10 µM,NCI-H522,19.7%
same,inhibition of growth at 10 µM,NCI-H322M,< 10%
same,inhibition of growth at 10 µM,HCT-116,< 10%
same,inhibition of growth at 10 µM,UO-31,< 10%
same,inhibition of growth at 10 µM,KM12,< 10%
same,inhibition of growth at 10 µM,MDA-MB-435,< 10%
same,inhibition of growth at 10 µM,786-0,< 10%
same,inhibition of growth at 10 µM,SK-MEL-5,< 10%
same,inhibition of growth at 10 µM,SN12C,< 10%
same,inhibition of growth at 10 µM,SF-295,< 10%
same,inhibition of growth at 10 µM,SNB-19,< 10%
same,inhibition of growth at 10 µM,SR,11.1%
same,inhibition of growth at 10 µM,NCI-H226,< 10%
same,inhibition of growth at 10 µM,MCF7,12.1%
same,inhibition of growth at 10 µM,BT-549,12.2%
same,inhibition of growth at 10 µM,CCRF-CEM,< 10%
same,inhibition of growth at 10 µM,K562,12.7%
same,inhibition of growth at 10 µM,UACC-62,< 10%
same,inhibition of growth at 10 µM,EKVX,< 10%
same,inhibition of growth at 10 µM,SNB-75,< 10%
same,inhibition of growth at 10 µM,MOLT-4,10.6%
same,inhibition of growth at 10 µM,SF-268,< 10%
same,inhibition of growth at 10 µM,RPMI-8226,< 10%
same,inhibition of growth at 10 µM,LOX IMVI,< 10%
same,inhibition of growth at 10 µM,CAKI-1,< 10%
same,inhibition of growth at 10 µM,A549,< 10%
same,inhibition of growth at 10 µM,U-251,< 10%
same,inhibition of growth at 10 µM,NCI/ADR-RES,< 10%
same,inhibition of growth at 10 µM,SK-MEL-28,< 10%
same,inhibition of growth at 10 µM,T47D,< 10%
same,inhibition of growth at 10 µM,TK-10,< 10%
same,inhibition of growth at 10 µM,A498,< 10%
same,inhibition of growth at 10 µM,HCT-15,< 10%
same,inhibition of growth at 10 µM,IGROV-1,< 10%
same,inhibition of growth at 10 µM,NCI-H23,< 10%
same,inhibition of growth at 10 µM,Malme-3M,< 10%
same,inhibition of growth at 10 µM,HT-29,< 10%
same,inhibition of growth at 10 µM,HL-60(TB),15.2%
same,inhibition of growth at 10 µM,UACC-257,< 10%
same,inhibition of growth at 10 µM,OVCAR-8,< 10%
same,inhibition of growth at 10 µM,ACHN,< 10%
same,inhibition of growth at 10 µM,SK-MEL-2,< 10%
same,inhibition of growth at 10 µM,PC-3,< 10%
same,inhibition of growth at 10 µM,MDA-MB-468,< 10%
